Test results from ChEMBL document CHEMBL4425110, “ICI 56,780 Optimization: Structure-Activity Relationship Studies of 7-(2-Phenoxyethoxy)-4(1H)-quinolones with Antimalarial Activity” (J Med Chem, 2016).

test system: Plasmodium falciparum; experiment: Antimalarial activity against Plasmodium falciparum TM90-C2B; assay type: functional, organism-based; conditions: not given

Row | Structure (SMILES) | EC50 [nM]
1 | COC(=O)c1c[nH]c2cc(OCCc3ccccc3)ccc2c1=O | 7740
2 | COC(=O)c1c[nH]c2cc(F)ccc2c1=O | 395
3 | CCCCc1cc2c(=O)c(CC)c[nH]c2cc1OCCOc1ccccc1 | 1.92
4 | COC(=O)c1c[nH]c2cc(Oc3ccccc3)ccc2c1=O | 1950
5 | COC(=O)c1c[nH]c2ccc(OC)cc2c1=O | > 10700
6 | CCCCc1cc2c(=O)c(C(=O)NCC)c[nH]c2cc1OCCOc1ccccc1 | > 6120
7 | CCCCc1ccc2[nH]cc(C(=O)OC)c(=O)c2c1 | 222
8 | CCCCc1cc2c(=O)c(Br)c[nH]c2cc1OCCOc1ccccc1 | 48.7
9 | CCCCc1cc2c(=O)c(Cl)c(C)[nH]c2cc1OCCOc1ccccc1 | 67.7
10 | CCCCc1cc2c(=O)c(C(=O)OCC)c[nH]c2cc1OCCOc1ccccc1 | 100

test system: Plasmodium berghei; experiment: Antimalarial activity against Plasmodium berghei infected in mouse assessed as inhibition of parasitemia at 50 mg/kg, po administered as single dose measured on day 3 post drug exposure relative to untreated control; assay type: functional; conditions: 72 h
In short: (§1)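 Two infected mice per compound were each given a single oral dose of 50 mg/kg, suspended in PEG400, on day 1 post-exposure. Parasitemia was assessed on days 3 and 6 post-exposure.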

Row | Structure (SMILES) | inhibition in vivo at 50 mg/kg [%]
11 | COC(=O)c1c[nH]c2cc(OCCc3ccccc3)ccc2c1=O | 60
12 | CCCCc1cc2c(=O)c(CC)c[nH]c2cc1OCCOc1ccccc1 | 69.2
13 | COC(=O)c1c[nH]c2cc(Oc3ccccc3)ccc2c1=O | 40

test system: J774; experiment: Cytotoxicity against mouse J774 cells; assay type: cell-based; conditions: not given

Row | Structure (SMILES) | EC50 [µM]
14 | COC(=O)c1c[nH]c2cc(OCCc3ccccc3)ccc2c1=O | 17.2
15 | COC(=O)c1c[nH]c2cc(F)ccc2c1=O | > 20
16 | CCCCc1cc2c(=O)c(CC)c[nH]c2cc1OCCOc1ccccc1 | 0.36
17 | COC(=O)c1c[nH]c2cc(Oc3ccccc3)ccc2c1=O | 9.12
18 | COC(=O)c1c[nH]c2ccc(OC)cc2c1=O | 6.18
19 | CCCCc1cc2c(=O)c(C(=O)NCC)c[nH]c2cc1OCCOc1ccccc1 | > 20
20 | CCCCc1ccc2[nH]cc(C(=O)OC)c(=O)c2c1 | > 20
21 | CCCCc1cc2c(=O)c(Br)c[nH]c2cc1OCCOc1ccccc1 | 8.07
22 | CCCCc1cc2c(=O)c(Cl)c(C)[nH]c2cc1OCCOc1ccccc1 | > 10
23 | CCCCc1cc2c(=O)c(C(=O)OCC)c[nH]c2cc1OCCOc1ccccc1 | > 20

test system: Plasmodium berghei; experiment: Antimalarial activity against Plasmodium berghei; assay type: functional, organism-based; conditions: not given
In short: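 In vitro liver-stage (exoerythrocytic) assay against P. berghei; the value is the EC50 (nM).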

Row | Structure (SMILES) | EC50 [nM]
24 | COC(=O)c1c[nH]c2cc(F)ccc2c1=O | > 100
25 | CCCCc1cc2c(=O)c(CC)c[nH]c2cc1OCCOc1ccccc1 | 2.65
26 | COC(=O)c1c[nH]c2cc(Oc3ccccc3)ccc2c1=O | 110
27 | COC(=O)c1c[nH]c2ccc(OC)cc2c1=O | 79.6
28 | CCCCc1ccc2[nH]cc(C(=O)OC)c(=O)c2c1 | 0.819
29 | CCCCc1cc2c(=O)c(Br)c[nH]c2cc1OCCOc1ccccc1 | 18.7
30 | CCCCc1cc2c(=O)c(Cl)c(C)[nH]c2cc1OCCOc1ccccc1 | 11.2
31 | CCCCc1cc2c(=O)c(C(=O)OCC)c[nH]c2cc1OCCOc1ccccc1 | 0.007

test system: Plasmodium falciparum; experiment: Antimalarial activity against Plasmodium falciparum W2; assay type: functional, organism-based; conditions: not given

Row | Structure (SMILES) | EC50 [nM]
32 | COC(=O)c1c[nH]c2cc(OCCc3ccccc3)ccc2c1=O | 139
33 | COC(=O)c1c[nH]c2cc(F)ccc2c1=O | 26.2
34 | CCCCc1cc2c(=O)c(CC)c[nH]c2cc1OCCOc1ccccc1 | 0.44
35 | COC(=O)c1c[nH]c2cc(Oc3ccccc3)ccc2c1=O | 16.6
36 | COC(=O)c1c[nH]c2ccc(OC)cc2c1=O | 482
37 | CCCCc1cc2c(=O)c(C(=O)NCC)c[nH]c2cc1OCCOc1ccccc1 | 206
38 | CCCCc1ccc2[nH]cc(C(=O)OC)c(=O)c2c1 | 1.58
39 | CCCCc1cc2c(=O)c(Br)c[nH]c2cc1OCCOc1ccccc1 | 4.64
40 | CCCCc1cc2c(=O)c(Cl)c(C)[nH]c2cc1OCCOc1ccccc1 | 6.92
41 | CCCCc1cc2c(=O)c(C(=O)OCC)c[nH]c2cc1OCCOc1ccccc1 | 0.143

test system: not listed separately; experiment: Liver blood index, ratio of EC50 for Plasmodium falciparum W2 to EC50 for Plasmodium berghei; assay type: functional; conditions: not given
In short: (§2)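 Liver-stage EC50 measured in vitro against P. berghei. Liver blood index is the blood-stage EC50 divided by the P. berghei EC50, using either W2 or TM90-C2B as the blood-stage strain.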

Row | Structure (SMILES) | Ratio EC50
42 | CCCCc1cc2c(=O)c(CC)c[nH]c2cc1OCCOc1ccccc1 | 0.166
43 | COC(=O)c1c[nH]c2cc(Oc3ccccc3)ccc2c1=O | 0.15
44 | COC(=O)c1c[nH]c2ccc(OC)cc2c1=O | 6.05
45 | CCCCc1ccc2[nH]cc(C(=O)OC)c(=O)c2c1 | 1.93
46 | CCCCc1cc2c(=O)c(Br)c[nH]c2cc1OCCOc1ccccc1 | 0.248
47 | CCCCc1cc2c(=O)c(Cl)c(C)[nH]c2cc1OCCOc1ccccc1 | 0.616
48 | CCCCc1cc2c(=O)c(C(=O)OCC)c[nH]c2cc1OCCOc1ccccc1 | 19.6

test system: not listed separately; experiment: Liver blood index, ratio of EC50 for Plasmodium falciparum TM90-C2B to EC50 for Plasmodium berghei; assay type: functional; conditions: not given; in short: as §2

Row | Structure (SMILES) | Ratio EC50
49 | CCCCc1cc2c(=O)c(CC)c[nH]c2cc1OCCOc1ccccc1 | 0.725
50 | COC(=O)c1c[nH]c2cc(Oc3ccccc3)ccc2c1=O | 17.7
51 | CCCCc1ccc2[nH]cc(C(=O)OC)c(=O)c2c1 | 271
52 | CCCCc1cc2c(=O)c(Br)c[nH]c2cc1OCCOc1ccccc1 | 2.6
53 | CCCCc1cc2c(=O)c(Cl)c(C)[nH]c2cc1OCCOc1ccccc1 | 6.03
54 | CCCCc1cc2c(=O)c(C(=O)OCC)c[nH]c2cc1OCCOc1ccccc1 | 14300

test system: Plasmodium berghei; experiment: Antimalarial activity against Plasmodium berghei infected in mouse assessed as inhibition of parasitemia at 50 mg/kg, po administered as single dose measured on day 6 post drug exposure relative to untreated control; assay type: functional; conditions: 144 h; in short: as §1

Row | Structure (SMILES) | inhibition in vivo at 50 mg/kg [%]
55 | COC(=O)c1c[nH]c2cc(OCCc3ccccc3)ccc2c1=O | < 1
56 | CCCCc1cc2c(=O)c(CC)c[nH]c2cc1OCCOc1ccccc1 | 17.7
57 | COC(=O)c1c[nH]c2cc(Oc3ccccc3)ccc2c1=O | 29.8

test system: Plasmodium falciparum; experiment: Resistance index, ratio of EC50 for Plasmodium falciparum TM90-C2B to EC50 for Plasmodium falciparum W2; assay type: functional; conditions: not given

Row | Structure (SMILES) | Ratio EC50
58 | COC(=O)c1c[nH]c2cc(OCCc3ccccc3)ccc2c1=O | 55.7
59 | COC(=O)c1c[nH]c2cc(F)ccc2c1=O | 15.1
60 | CCCCc1cc2c(=O)c(CC)c[nH]c2cc1OCCOc1ccccc1 | 4.36
61 | COC(=O)c1c[nH]c2cc(Oc3ccccc3)ccc2c1=O | 117
62 | COC(=O)c1c[nH]c2ccc(OC)cc2c1=O | >22.2
63 | CCCCc1cc2c(=O)c(C(=O)NCC)c[nH]c2cc1OCCOc1ccccc1 | >29.7
64 | CCCCc1ccc2[nH]cc(C(=O)OC)c(=O)c2c1 | 141
65 | CCCCc1cc2c(=O)c(Br)c[nH]c2cc1OCCOc1ccccc1 | 10.5
66 | CCCCc1cc2c(=O)c(Cl)c(C)[nH]c2cc1OCCOc1ccccc1 | 9.79
67 | CCCCc1cc2c(=O)c(C(=O)OCC)c[nH]c2cc1OCCOc1ccccc1 | 699
